pIC50: −log10 of the molar value.
Experiments:
[1] = target: GABA-A receptor; anion channel; experiment: The concentration required to inhibit 50% of binding of [35S]TBPS to Gamma-aminobutyric acid A receptor to rat whole brain membranes.; assay type: cell membranes
Mus musculus = experiment: Hypnotic dose was determined by observing loss of righting reflex for a minimum period of 30 sec in 50% of treated mice after i.v. administration.; assay type: functional
Outline: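 Male CFLP mice (25–35 g), tested in the light period. Groups of eight received an i.v. lateral tail vein injection over 10 s (10 mL kg-1) on a μmol/kg dose series, e.g. 2–16, with extra doses added. Vehicle was saline for amine salts; standards were in HPCD/saline, emulsion or saline. HD50 with 95% confidence limits was obtained by probit analysis of the fraction showing LRR ≥30 s.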

[2] = Therapeutic index by the ratio between LD50 to HD50
[3] = target: GABA-A receptor; anion channel (Bos taurus) (UniProt P10063+P08220+P20237+P08219+P10064+P22300); experiment: Concentration required to potentiate GABA-evoked currents in voltage-clamped bovine chromaffin cells by 300%; assay type: functional
Outline: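 Adult bovine chromaffin cells, primary culture, recorded 4 h to 2 days after plating. Whole-cell patch clamp, continuous superfusion with 140 mM NaCl, 2.8 mM KCl, 2 mM MgCl2, 1 mM CaCl2, 10 mM HEPES (pH 7.2). CsCl-based pipette solution, room temperature (18–22 °C). Currents filtered at 500 Hz. Steroid concentration enhancing the GABA-evoked response by 300% of control was interpolated; mean ± SEM of N cells.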

| SMILES | pIC50 [1] | HD50 (Mus musculus) [µM/kg] | selectivity ratio [2] | POT [3] [nM] |
| --- | --- | --- | --- | --- |
| CC(=O)[C@H]1CC[C@H]2[C@@H]3CC[C@H]4C[C@H](O)[C@@H](N5CCO[C@H](C(C)C)C5)C[C@]4(C)[C@H]3C(=O)C[C@]12C | 7.05 | 3.4 | 9.9 | – |
| CC1(C)CN([C@H]2C[C@@]3(C)[C@@H](CC[C@@H]4[C@@H]3CC[C@]3(C)[C@@H](C(=O)CO)CC[C@@H]43)C[C@@H]2O)CCO1 | 6.57 | 18.4 | – | 310 |
| CC(=O)[C@H]1CC[C@H]2[C@@H]3CC[C@H]4C[C@H](O)[C@@H](N5CCOC(C)(C)C5)C[C@]4(C)[C@H]3CC[C@]12C | 6.97 | 17.4 | – | 120 |
| CC(=O)OCC(=O)[C@H]1CC[C@H]2[C@@H]3CC[C@H]4C[C@H](O)[C@@H](N5CCOC(C)(C)C5)C[C@]4(C)[C@H]3C(=O)C[C@]12C | 6.02 | 21.1 | – | 1300 |
| CC(C)c1cccc(C(C)C)c1O [PROPOFOL] | – | 68 | 3.5 | 2000 |
| CC1(C)CN([C@H]2C[C@@]3(C)[C@@H](CC[C@@H]4[C@@H]3CC[C@]3(C)[C@@H](C(=O)CCl)CC[C@@H]43)C[C@@H]2O)CCO1 | 7.41 | 17.6 | – | 380 |
| CC1(C)CN([C@H]2C[C@@]3(C)[C@@H](CC[C@H]4[C@@H]5CC[C@H](C(=O)CO)[C@@]5(C)CC(=O)[C@@H]43)C[C@@H]2O)CCO1 | 5.25 | 42.3 | – | 4400 |
| CC(=O)[C@H]1CC[C@H]2[C@@H]3CC[C@H]4C[C@H](O)[C@@H](N5CCOCC5)C[C@]4(C)[C@H]3C(=O)C[C@]12C | 5.59 | 34.6 | 4.6 | – |
| CC(=O)[C@H]1CC[C@H]2[C@@H]3CC[C@@H]4C[C@H](O)CC[C@]4(C)[C@H]3CC[C@]12C [ELTANOLONE] | 6.93 | 9.5 | – | 115 |
| CC(=O)[C@H]1CC[C@H]2[C@@H]3CC[C@H]4C[C@H](O)[C@@H](N5CCO[C@H](C)C5)C[C@]4(C)[C@H]3CC[C@]12C | 6.43 | 15 | – | 250 |
| CC(=O)[C@H]1CC[C@H]2[C@@H]3CC[C@H]4C[C@H](O)[C@@H](N5C[C@@H](C)O[C@@H](C)C5)C[C@]4(C)[C@H]3C(=O)C[C@]12C | 5.50 | 14.4 | 5.8 | – |
| CC(=O)[C@H]1CC[C@H]2[C@@H]3CC[C@H]4C[C@H](O)[C@@H](N5CCOCC5)C[C@]4(C)[C@H]3CC[C@]12C | – | 22.2 | – | 215 |
| CC(=O)[C@H]1CC[C@H]2[C@@H]3CC[C@H]4C[C@H](O)CC[C@]4(C)[C@H]3CC[C@]12C [BREXANOLONE] | 7.04 | 10 | – | 105 |
| CCC[C@@H]1CN([C@H]2C[C@@]3(C)[C@@H](CC[C@H]4[C@@H]5CC[C@H](C(C)=O)[C@@]5(C)CC(=O)[C@@H]43)C[C@@H]2O)CCO1 | 6.85 | 6.4 | – | – |
| CC(=O)SCC(=O)[C@H]1CC[C@H]2[C@@H]3CC[C@H]4C[C@H](O)[C@@H](N5CCOC(C)(C)C5)C[C@]4(C)[C@H]3C(=O)C[C@]12C | 6.58 | 7.9 | – | 245 |
| CC(=O)[C@H]1CC[C@H]2[C@@H]3CC[C@H]4C[C@H](O)[C@@H](N5CCO[C@H](C)C5)C[C@]4(C)[C@H]3C(=O)C[C@]12C | 5.94 | 17 | – | – |
| CC(=O)[C@H]1CC[C@H]2[C@@H]3CC[C@H]4C[C@H](O)[C@@H](N5CCSC(C)(C)C5)C[C@]4(C)[C@H]3C(=O)C[C@]12C | 6.68 | 13.7 | 16.3 | – |
| C[C@]12CC[C@@H](O)C[C@@H]1CC[C@@H]1[C@@H]2CC[C@]2(C)[C@@H](C(=O)CO)CC[C@@H]12 | 6.66 | 18.5 | – | 300 |
| C[C@]12C[C@H](N3CCOCC3)[C@@H](O)C[C@@H]1CC[C@@H]1[C@@H]2CC[C@]2(C)[C@@H](C(=O)CO)CC[C@@H]12 | 5.52 | 31.6 | – | 2300 |
| CC(=O)[C@H]1CC[C@H]2[C@@H]3CC[C@H]4C[C@H](O)[C@@H](N5CCO[C@H](Cc6ccccc6)C5)C[C@]4(C)[C@H]3C(=O)C[C@]12C | 6.88 | 12.6 | – | – |
| CC(=O)[C@H]1CC[C@H]2[C@@H]3CC[C@H]4C[C@H](O)[C@@H](N5CCOC(c6ccccc6)(c6ccccc6)C5)C[C@]4(C)[C@H]3C(=O)C[C@]12C | 6.30 | 49.9 | – | – |
| CCC1(CC)CN([C@H]2C[C@@]3(C)[C@@H](CC[C@H]4[C@@H]5CC[C@H](C(C)=O)[C@@]5(C)CC(=O)[C@@H]43)C[C@@H]2O)CCO1 | 7.10 | 12 | – | – |
| CC(=O)OCC(=O)[C@H]1CC[C@H]2[C@@H]3CC[C@H]4C[C@H](O)[C@@H](N5CCOC(C)(C)C5)C[C@]4(C)[C@H]3CC[C@]12C | 6.41 | 16.9 | – | – |
| CC(=O)[C@H]1CC[C@H]2[C@@H]3CC[C@H]4C[C@H](O)[C@@H](N5CCO[C@H](CC(C)C)C5)C[C@]4(C)[C@H]3C(=O)C[C@]12C | 7.28 | 6.5 | – | – |
| CC(=O)[C@H]1CC[C@H]2[C@@H]3CC[C@H]4C[C@H](O)[C@@H](N5CCOC(C)(C)C5)C[C@]4(C)[C@H]3C(=O)C[C@]12C | – | 9.8 | – | 700 |
| CC1(C)CN([C@H]2C[C@@]3(C)[C@@H](CC[C@H]4[C@@H]5CC[C@H](C(=O)CCl)[C@@]5(C)CC(=O)[C@@H]43)C[C@@H]2O)CCO1 | 6.69 | 13.4 | – | 450 |
| CC(=O)[C@H]1CC[C@H]2[C@@H]3CC[C@H]4C[C@H](O)[C@@H](N5CCSC(C)(C)C5)C[C@]4(C)[C@H]3CC[C@]12C | 6.94 | 51.9 | – | – |
| CC(=O)OCC(=O)[C@H]1CC[C@H]2[C@@H]3CC[C@H]4C[C@H](O)[C@@H](N5CCOCC5)C[C@]4(C)[C@H]3CC[C@]12C | 6.57 | 31 | – | 660 |
| CC(=O)[C@H]1CC[C@H]2[C@@H]3CC[C@H]4C[C@H](O)[C@@H](N5CC(C)(C)SC(C)(C)C5)C[C@]4(C)[C@H]3C(=O)C[C@]12C | 6.64 | 61.8 | – | – |
| CC(=O)[C@H]1CC[C@H]2[C@@H]3CC[C@H]4C[C@H](O)CC[C@]4(C)[C@H]3C(=O)C[C@]12C [ALFAXALONE] | – | 6.3 | – | 700 |

Reference: ChEMBL document CHEMBL1130383, “Anesthetic activity of novel water-soluble 2 beta-morpholinyl steroids and their modulatory effects at GABAA receptors” (J Med Chem, 1997)
